5 molecules from ChEMBL document CHEMBL1156424, “Withaferin a strongly elicits IkappaB kinase beta hyperphosphorylation concomitant with potent inhibition of its kinase activity” (J Biol Chem, 2007) can be followed below.

The source made the active and inactive calls. The calls are words filed in the database; no cut-off is given here.

Test [1] can be described thus: (§1) Inhibition of TNF-induced NF-kappaB-mediated IL6 promoter expression in mouse L929sA cells by luciferase reporter gene assay. In kind it is cell-based. Put shortly:
(§2)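 Stably transfected mouse L929sA cells carrying p(IL-6κB)350hu.IL6P-luc+ (NFκB-responsive elements in front of a minimal IL-6 promoter), pretreated 1 h with compound over a concentration range, then given 2000 IU/ml TNF for 6 h. Luciferase in lysates was normalized to co-expressed β-galactosidase (chemiluminescent) and protein.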
Background: A reporter such as luciferase makes a cellular process visible.

Test [2] has as its system Mus musculus. In words: Antiinflammatory activity against ip dosed zymosan-induced C57BL/6J mouse inflamed paw model assessed as effect on paw swelling administered 30 mins before zymosan challenge. The test is classed as functional, organism-based. Put shortly:
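Male/female not stated; 8-week-old C57BL/6J mice, 10 per group. 60 µl ip of 0.5 mg/mouse in Me2SO (vehicle group: Me2SO alone; DEX 150 µg/mouse as comparator), then 30 min later zymosan (15 mg/ml in PBS) sc into right footpad, left footpad uninjected. Thickness of both footpads measured by caliper at 6, 12, 24 and 48 h; read-out is injected minus non-injected difference.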

Test [3] deals with Mus musculus. In words: Reduction of IL6 protein level in ip dosed zymosan-induced C57BL/6J mouse inflamed paw model measured 6 hrs after zymosan challenge. The test is classed as functional, organism-based. An outline of the steps: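 Mice (six per group) pretreated ip with 0.5 mg/mouse in Me2SO, DEX 150 µg/mouse or Me2SO 60 µl/mouse, 30 min before footpad zymosan. Blood drawn by retro-orbital sinus puncture under isoflurane 6 h after zymosan; IL-6 quantified by 7TD1 cell growth-stimulation bioassay. Groups compared with control by ANOVA, p<0.05 significant.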

The test system of test [4] is L929sA. Described as §1. In kind it is cell-based. An outline of the steps:
as §2

In test [5] the test system is L929sA. Briefly: Reversal of inhibition of TNF-induced NFkappaB/DNA binding in mouse L929sA cells at 2.8 ug/ml in presence of 250 uM dithiothreitol by electrophoretic mobility shift assay. In kind it is cell-based. An outline of the steps: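 L929sA cells co-treated 1 h with 2.8 µg/ml and 250 µM DTT, then 2000 IU/ml TNF for 30 min. Equal protein from total extracts incubated 25 min with a 32P-labeled NFκB-specific oligonucleotide (labeled with [α-32P]dCTP by Klenow) for EMSA.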
Background: In EMSA bound probe runs differently from free probe, usually more slowly.

Test [6] has as its target T1, Inhibitor of nuclear factor kappa-B kinase subunit beta (Mus musculus) (UniProt O88351).
T1 sequence (whole entry): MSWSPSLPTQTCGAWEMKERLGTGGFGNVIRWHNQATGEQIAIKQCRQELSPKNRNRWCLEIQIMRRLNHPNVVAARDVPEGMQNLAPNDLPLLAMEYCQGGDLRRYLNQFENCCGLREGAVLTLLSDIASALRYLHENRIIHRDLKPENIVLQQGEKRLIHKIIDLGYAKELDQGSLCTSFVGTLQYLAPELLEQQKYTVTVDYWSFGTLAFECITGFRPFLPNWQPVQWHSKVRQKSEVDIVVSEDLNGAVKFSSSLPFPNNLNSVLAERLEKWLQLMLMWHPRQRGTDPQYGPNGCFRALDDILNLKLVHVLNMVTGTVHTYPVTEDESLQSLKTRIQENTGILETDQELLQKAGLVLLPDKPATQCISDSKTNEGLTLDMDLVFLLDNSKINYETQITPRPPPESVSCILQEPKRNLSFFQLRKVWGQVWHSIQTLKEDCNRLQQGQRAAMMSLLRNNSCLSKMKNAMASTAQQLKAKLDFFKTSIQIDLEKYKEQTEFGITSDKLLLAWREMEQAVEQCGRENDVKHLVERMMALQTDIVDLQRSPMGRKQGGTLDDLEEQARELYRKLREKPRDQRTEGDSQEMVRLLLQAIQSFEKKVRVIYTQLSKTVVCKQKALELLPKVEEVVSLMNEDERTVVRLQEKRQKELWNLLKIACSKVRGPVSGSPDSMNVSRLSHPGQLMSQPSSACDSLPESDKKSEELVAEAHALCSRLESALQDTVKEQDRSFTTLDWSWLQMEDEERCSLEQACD
In words: Induction of IKK-beta-hyperphosphorylation in TNF-stimulated mouse L929sA cells at 2.8 ug/ml by Western blot. (In western blotting, separated proteins are transferred to a membrane and probed.)

The target in test [7] is T1, Inhibitor of nuclear factor kappa-B kinase subunit beta (Mus musculus). In words: Induction of IKK-beta-mediated IkappaBalpha degradation in TNF-stimulated mouse L929sA cells at 2.8 ug/ml by Western blot.
The target is the same in test [8]. In words: Reversal of induction of IKK-beta-hyperphosphorylation in TNF-stimulated mouse L929sA cells at 2.8 ug/ml in presence of 5 mM dithiothreitol.

Broadly, the IC50 is the concentration needed to halve the response being measured. Regarding `C=C1C(=O)O[C@@H]2C[C@@H](C)[C@@H]3C=CC(=O)[C@@]3(C)[C@@H](O)[C@H]12` [HELENALIN], in test [1], the half-inhibitory concentration (IC50) turned out to be 2.5 µM.
For `C[C@@H]1C[C@H]2[C@@H]3CCC4=CC(=O)C=C[C@]4(C)[C@@]3(F)[C@@H](O)C[C@]2(C)[C@@]1(O)C(=O)CO`, the outcome in the test with Mus musculus [2] and in the test with Mus musculus [3] was Active.
In the case of `CC1=C(CO)C(=O)O[C@@H]([C@@H](C)[C@H]2CC[C@H]3[C@@H]4C[C@H]5O[C@]56[C@@H](O)C=CC(=O)[C@]6(C)[C@H]4CC[C@]23C)C1` [WITHAFERIN A], in test [1], the IC50 was determined as 0.25 µM. Moreover, in the test on L929sA [4], the Efficacy came out at 95%. In addition, the outcome (with L929sA [5]; in the test with Mus musculus [2]; in the test on Mus musculus [3]; in test [6]; in test [7]; in test [8]) was Active.
Turning to `CC1=C(CO)C(=O)OC([C@@H](C)C2CCC3C4C(CC[C@@]32C)[C@@]2(C)C(=O)C=CC[C@]2(O)[C@H]2O[C@@H]42)C1` (some centres not stated), in test [1], the midpoint of inhibition, the IC50, lay at 90 µM. Besides, the result in test [6] and in test [7] was inactive.
In test [1], `CC1=C(C)C(=O)O[C@@H]([C@](C)(O)[C@H]2CC[C@H]3[C@@H]4[C@@H]5O[C@@H]5[C@@]5(O)CC=CC(=O)[C@]5(C)[C@H]4CC[C@]23C)C1` [WITHANOLIDE A] returned an IC50 of 50 µM. The result in test [6] and in test [7] was inactive.
